{"source": "PubChem BioAssay AID488811", "about": "(Sanford-Burnham Center for Chemical Genomics, 2010)", "note": "Activity calls are given as the source filed them.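 The calls were made as follows: active = mean EC50 below 10 µM; inactive = the rest.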", "data": [{"biological_target": "Apelin receptor (Homo sapiens) (UniProt P35414)", "sequence (P35414 whole entry, looked up, the tested form may be a part)": "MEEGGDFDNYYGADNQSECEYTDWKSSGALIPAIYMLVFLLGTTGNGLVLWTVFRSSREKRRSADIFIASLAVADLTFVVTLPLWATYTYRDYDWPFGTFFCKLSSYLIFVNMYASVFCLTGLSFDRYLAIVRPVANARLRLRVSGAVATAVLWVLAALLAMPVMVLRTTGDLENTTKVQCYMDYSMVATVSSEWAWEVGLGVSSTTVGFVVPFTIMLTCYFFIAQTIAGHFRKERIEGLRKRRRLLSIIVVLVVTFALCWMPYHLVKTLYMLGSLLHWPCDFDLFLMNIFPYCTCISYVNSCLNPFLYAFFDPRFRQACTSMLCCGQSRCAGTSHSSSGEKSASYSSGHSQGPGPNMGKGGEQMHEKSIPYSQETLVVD", "assay": "APJ agonists, beta-arrestin recruitment, SAR follow-up, cell-based, luminescence (AID 488811)", "conditions": "CHO-K1 AGTRL-1 PathHunter beta-arrestin", "summary_of_the_method": "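Material: CHO-K1 APJ β-arrestin enzyme-fragment complementation cells. Times: overnight seeding, 90 min compound exposure at 25 °C. Measured by: β-gal complementation luminescence, 60 min reagent incubation.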", "values": [{"smiles": "CCc1c(O)nc(SC)n(C2CCCCC2)c1=O", "EC50": "> 79 µM (inactive)"}, {"smiles": "CC1=C/C(=N/OS(=O)(=O)c2ccc(C)cc2)C=CC1=O", "EC50": "> 79 µM (inactive)"}, {"smiles": "Cc1ccc(S(=O)(=O)Nc2nc(-c3ccccc3)cs2)cc1", "EC50": "> 79 µM (inactive)"}, {"smiles": "CCc1c(O)nc(SCc2ccccc2)n(C(C)CC)c1=O", "note": "(stereo not drawn)", "EC50": "> 79 µM (inactive)"}, {"smiles": "O=S(=O)(Nc1nc(-c2ccccc2)cs1)c1ccc(Br)cc1", "EC50": "> 79 µM (inactive)"}, {"smiles": "CC1=CC(=NOS(=O)(=O)c2ccc(C)cc2)C=C(C)C1=O", "EC50": "2.52 µM"}, {"smiles": "CC1=CC(=O)C=C(C)C1=NOS(=O)(=O)c1ccccc1", "EC50": "> 79 µM (inactive)"}, {"smiles": "CCSc1nc(O)c(CC)c(=O)n1C(C)CC", "note": "(stereo not drawn)", "EC50": "inactive"}, {"smiles": "C=CCSc1nc(O)c(CC)c(=O)n1C(C)CC", "note": "(stereo not drawn)", "EC50": "inactive"}, {"smiles": "CC1=CC(=NOS(=O)(=O)c2ccc(Cl)cc2)C=C(C)C1=O", "EC50": "2.9 µM"}, {"smiles": "CC1=C/C(=N/OS(=O)(=O)c2ccc(C)cc2)C(C(C)C)=CC1=O", "EC50": "9.9 µM"}, {"smiles": "Cc1cc(C)n2nc3nc(N4CCOCC4)nc(-c4ccccc4)c3c2n1", "EC50": "> 79 µM (inactive)"}, {"smiles": "CC1=CC(=NOS(=O)(=O)c2ccccc2)C=CC1=O", "EC50": "> 79 µM (inactive)"}, {"smiles": "CCc1c(O)nc(SC(C)CC)n(C(C)CC)c1=O", "note": "(stereo not drawn)", "EC50": "inactive"}, {"smiles": "CCc1c(O)nc(SCc2ccccc2)n(C2CCCCC2)c1=O", "EC50": "> 79 µM (inactive)"}, {"smiles": "Cc1ccc(S(=O)(=O)ON=C2C=CC(=O)C=C2)cc1", "EC50": "> 79 µM (inactive)"}, {"smiles": "CCN1C(c2ccccc2)=C(c2ccccc2)S/C1=C/C=C1\\SC(=S)N(C)C1=O", "EC50": "3.44 µM"}, {"smiles": "CCN1/C(=C\\C=C2/SC(=S)N(C)C2=O)Sc2ccccc21", "EC50": "> 79 µM (inactive)"}, {"smiles": "CN(C)CCSc1nc(O)c(-c2ccccc2)c(=O)n1-c1ccccc1", "EC50": "> 79 µM (inactive)"}, {"smiles": "COc1ccc(S(=O)(=O)ON=C2C=C(C)C(=O)C(C)=C2)cc1", "EC50": "2.56 µM"}, {"smiles": "CCCCSc1nc(O)c(CC)c(=O)n1C1CCCCC1", "EC50": "> 79 µM (inactive)"}, {"smiles": "CC1=C/C(=N\\OS(=O)(=O)c2ccc(C)cc2)C(C)=CC1=O", "EC50": "5.4 µM"}, {"smiles": "CC1=C/C(=N/OS(=O)(=O)c2ccccc2)C(C)=CC1=O", "EC50": "6.82 µM"}, {"smiles": "CCCCSc1nnc(NC(=O)CSc2nc3ncccc3[nH]2)s1", "EC50": "> 79 µM (inactive)"}, {"smiles": "CC1=C/C(=N\\OS(=O)(=O)c2ccc(Cl)cc2)C=CC1=O", "EC50": "> 79 µM (inactive)"}, {"smiles": "CC1=CC(=O)C(C(C)C)=C/C1=N/OS(=O)(=O)c1ccccc1", "EC50": "5.98 µM"}, {"smiles": "CSc1nc(=O)cc(N)n1-c1ccc(C)cc1", "EC50": "> 79 µM (inactive)"}, {"smiles": "CCN1/C(=C/C(=O)c2sc(=S)n(CC)c2O)Sc2ccccc21", "EC50": "> 79 µM (inactive)"}, {"smiles": "COc1ccc(S(=O)(=O)O/N=C2\\C=C(C(C)C)C(=O)C=C2C)cc1", "EC50": "4.93 µM"}, {"smiles": "CC1=CC(=O)C(C(C)C)=CC1=NOS(=O)(=O)c1ccccc1", "EC50": "5.74 µM"}, {"smiles": "CC1=CC(=NOS(=O)(=O)c2ccccc2)C(C(C)C)=CC1=O", "EC50": "7.43 µM"}, {"smiles": "CCc1c(O)nc(SC)n(C(C)CC)c1=O", "note": "(stereo not drawn)", "EC50": "> 79 µM (inactive)"}, {"smiles": "O=S(=O)(Nc1nc(-c2ccccc2)cs1)c1ccc(Cl)cc1", "EC50": "> 79 µM (inactive)"}, {"smiles": "CC1=CC(=NOS(=O)(=O)c2ccccc2)C=C(C)C1=O", "EC50": "2.5 µM"}, {"smiles": "CCSc1nc(O)c(CC)c(=O)n1C1CCCCC1", "EC50": "> 79 µM (inactive)"}, {"smiles": "C=CCSc1nc(O)c(CC)c(=O)n1-c1ccc(C)cc1", "EC50": "> 79 µM (inactive)"}, {"smiles": "C=CCSc1nc(O)c(CC)c(=O)n1C1CCCCC1", "EC50": "> 79 µM (inactive)"}, {"smiles": "COc1ccccc1-n1c(SCC(=O)c2ccccc2)nc(O)cc1=O", "EC50": "inactive"}, {"smiles": "CCCSc1nc(O)c(CC)c(=O)n1C(C)CC", "note": "(stereo not drawn)", "EC50": "inactive"}, {"smiles": "CC1=C(C)C(=NOS(=O)(=O)c2ccc(C)cc2)C=CC1=O", "EC50": "> 79 µM (inactive)"}, {"smiles": "C=CCn1c(SCc2ccccc2)nc(O)c(CC)c1=O", "EC50": "> 79 µM (inactive)"}, {"smiles": "CCc1c(O)n(C2CCCCC2)c(=S)[nH]c1=O", "EC50": "> 79 µM (inactive)"}, {"smiles": "CC1=CC(=O)C=C/C1=N\\OS(=O)(=O)c1ccc(C)cc1", "EC50": "> 79 µM (inactive)"}]}]}
